System: MS2 coat protein
Test: apparent Kd, MS2 coat protein; higher = weaker binding; RNA-MaP array; FMN 200 µM where present
In short: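 Each design was made on Illumina sequencing-chip clusters by stalled E. coli RNA polymerase and titrated with SNAP-549-labelled MS2 coat protein from 0.7 or 1.5 nM, doubling to 3 µM, in the absence and then the presence of constant ligand. The buffer was 100 mM Tris-HCl pH 7.5, 80 mM KCl, 4 mM MgCl2, BSA, DTT, yeast tRNA and Tween-20. The apparent Kd is the median of filtered per-cluster fits of binding curves, with green signal normalised to red-channel RNA signal and control-cluster median Fmax.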

[1] = designed as: OFF switch for flavin mononucleotide, no ligand
[2] = ligand present: flavin mononucleotide, designed as: OFF switch for flavin mononucleotide
[3] = designed as: ON switch for flavin mononucleotide, no ligand
[4] = ligand present: flavin mononucleotide, designed as: ON switch for flavin mononucleotide

Sequence | apparent Kd [1] | apparent Kd [2] | apparent Kd [3] | apparent Kd [4]
GUAUGACAAAGUCAUACCGCUUUGACAUGAGGAUCACCCAUGUAGGAUAUAUUAAUCAAAGAUUAAUAGAAGGACAUGUUUCUU | 43.7 nM | 114 nM |  | 
UCAGGCUUCGAGAAGGACAUGAGGAUCACCCAUGUUAGUGUGAAGCAGCCGUGAGGCUGCAUCAUGUAGGAUAUCGGAGUCUGC | 25.5 nM | 189 nM |  | 
CGCAAGUAUACAUGAGGAUCACCCAUGUCAGAAAGGGUAAUCAGAAGGUACAAUUAGAGAUAGAGUAAGGAUAUGAAAUUUGCG |  |  | 750 nM | 274 nM
CCUCAGUUAGGAUAUUACUAAUCACUAACCGGGCAACUGGGUAAGAAGGAACAUGAGGAUCACCCAUGUUACGU | 22.1 nM | 22.2 nM |  | 
UGCAUCAAUGAAGGAUAUCUAUGUCCAACAUGAGGAUCACCCAUGUUGAGGAUUACCUAUGUGUAGGAGAAGGUCAAUAUAACU |  |  | 6.67 nM | 6.12 nM
ACAUCUCGAGCCGACGGGAGAGUACAUGAGGAUCACCCAUGUGAGGAUAUCCCUGAGAAGACGGCGGAGAAGGCACUGGGUAGG | 6.33 nM | 10.4 nM |  | 
AAAAAAAAAGUAGAGGAUAUCCGAGUGGUAACAUGAGGAUCACCCAUGUGAAGAAAGGAACAUGAGGAGAAGGCUACAAAAAAAAA |  |  | 46.6 nM | 16.6 nM
CUGAGGUCAGGAUAUGCAUGGCGGGACUUGCGUCGUGGCGUGGAGAAGGGACAUGAGGAUCACCCAUGUGGAGA | 83 nM | 81.1 nM |  | 
GGAUGACAUAGUCAUCUUUAACGAACAUGAGGAUCACCCAUGUAGGAUAUGCUACUCAACGAGUAGCAGAAGGACAUGUGUCUU | 25.9 nM | 127 nM |  | 
UAAGACUAGCAUUGGUAUCUCCACAUGAGGAUCACCCAUGUCUAGGAUAUGAGCAGCAAAGCUGCUUAGAAGGAGACGCUAGUC | 8.47 nM | 12.6 nM |  | 
CAGUACUGAGGAUAUACAUGAGGAUCACCCAUGUGUUCCUUGUAGGAUAUGCGCAAAAGUAGAAGCCAGAAGGAGAUGUGCCUA | 6.95 nM | 7.31 nM |  | 
CUGGUUCUCGUAGGAUAUGUAGGAUAUGCCUACAUGAGGAUCACCCAUGUUCGCAUGGCAGAAGGACAGAAGGACGAUCACCAC |  |  | 323 nM | 20.7 nM
UUAGUCAUGUGACGUGUUGACAUUCCAGAAGGGCCACAUGAGGAUCACCCAUGUCGAAGAAACAGGCAGGAUAUGGACCAAUGG |  |  | 43 nM | 11.2 nM
GGACCUCCUGAGGAUAUUGCAUCACCCGACUGAUAAGAAGGCAGAACAUGAGGAUCACCCAUGUGGGUACUCGG | 32.3 nM | 36.1 nM |  | 
GCUAUUGAUGUAGGAUAUGAUAUAGAAACUAUGUCAGAAGGACAUGAGGAUCACCCAUGUCAAUGGAUGGAGAGAAGAAAUGGC | 47.8 nM | 59.2 nM |  | 
CGAUGACAAAGUCAUCGAAUACGAACAUGAGGAUCACCCAUGUAGGAUAUGCUACUCAAAGAGUAGCAGAAGGACAUGUGUCUU | 31.4 nM | 154 nM |  | 
AGAAACUACGAGAAGGACAUGAGGAUCACCCAUGUUUCCACUUAGUGGUAUGUAGGAUAUCGUAGUUUCAGGAUCGUGAGAUCA | 5.81 nM | 6.39 nM |  | 
AUUUUGUGAGGAUAUGUGGCUUCGAUCGUGAAAACGAGGCUACAGAAGGCACAUGAGGAUCACCCAUGUUCCUA | 20.5 nM | 169 nM |  | 
GUAGCUAUCGGAGGAUAUCCUCAGCGGAAACGCACAUGAGGAUCACCCAUGUAAAUAAAUAAUUUGGAGAAGGCCGAUAGCUAC |  |  | 292 nM | 18.6 nM
GUAGAGUAAGGAUAUAGAGAAUAGGAUAGAAUGGUUAGAAUCUAGAAGGUACAUGAGGAUCACCCAUGUAAUGU | 21.9 nM | 19.8 nM |  | 
GUCAGCUCGUGAGGAUAUACAUGUGCUGGAUACAGCACUAUUGUGUUCACAUGAGGAUCACCCAUGUAGAAGGCACGAGCUGAU | 17.7 nM | 87.3 nM |  | 
CUUUUAUAAUAGAAGGUAGACUUUAUGAGGAUCACCCAUGUGUUGGUACUAAGGAUAUGUAGUAACAUGAGGAUCACCCAUGUU |  |  | 25.9 nM | 26.5 nM
AUCAGCUCGUCAGGAUAUACGUCACUGCGUCAGCAGUGUGGUAAGAUCACAUGAGGAUCACCCAUGUAGAAGGGACGAGCUGAG | 14.1 nM | 284 nM |  | 
GUCAGCUCGUGAGGAUAUACAUGUGCUGGAUACAGCACUAAUAGAAUCACAUGAGGAUCACCCAUGUAGAAGGCACGAGCUGAU | 17.6 nM | 39.4 nM |  | 

Sequence | apparent Kd [1] | apparent Kd [2] | apparent Kd [3] | apparent Kd [4]
CAUGAUCAUGUAGGAUAUAUACUGGAAUACAGUAUAGAAGGACAUGAGGAUCACCCAUGUUAUGUGCCUCCAAGUGAGAUCAUG | 20.1 nM | 28.3 nM |  | 
GUCAGCUCUUGAGGAUAUACAACACUGCUUCGGCAGUGUAUUAAGAUCACAUGAGGAUCACCCAUGUAGAAGGCACGAGCUGAU | 13.2 nM | 170 nM |  | 
AAGUCAGCAGGAUAUGCGAUGUUGUGCUAGAUAGCGGGACCACAUGAGGAUCACCCAUGUAGAAGGGCUGGCUA | 34 nM | 22.5 nM |  | 
AAAAAGCUAGGAUAUACAUGAAAAAAAAAAAAGUAAAAAAAACAUGAGGAUCACCCAUGUAGAAGGAGCAAAAA | 44 nM | 39.5 nM |  | 
UGUCGGAGCAGAGGAUAUUACAUGAGGAUCACCCAUGUAUGAACCAAUAGCUGGAUACAGCAAUGUAAGAAGGCUGCUCCGACA | 9.16 nM | 89.2 nM |  | 
AUUCCCAACCAGAAGGACAUGAGGAUCACCCAUGUAGGAUAUGGGUGGGCGACCCGAACUUGGACGAAAUCGCAAUUCUCACAC |  |  | 57.8 nM | 10.4 nM
GGAUUACAUGAGGAUCACCCAUGUGAGGAUAUCGAUGUCCUGUGUGGAGUGCGGGACUCGAGAAGGCACUUGGA | 43.8 nM | 219 nM |  | 
CCCUCACAUGAGGAUCACCCAUGUGAGGAUAUGCAUUCCAAAGCGAGCUUUGAGAAGAGUAGAAGGCACUGGUG | 17.1 nM | 19.9 nM |  | 
AAUAAUAAGGAGGAUAUCGUAUCGGAAACGAUACGAGAAGGUCUAACAUGAGGAUCACCCAUGUUCCUCAAUAA | 40.8 nM | 54.6 nM |  | 
UAUGUGUCAGGAUAUUAGUAGUGUGUGGAUACAUAUAUUGCUGAGAAGGGACAUGAGGAUCACCCAUGUACCUU | 16.2 nM | 17.5 nM |  | 
AGAAACUACGAGAAGGACAUGUGGUCCUUCGAAAACAUGAGGAUCACCCAUGUAGGAUAUCGUAGUUUCAGGAUCGUGAGAUCA | 18.2 nM | 4.37 nM |  | 
GGGCGCCACGUAGGAUAUCUUCCGUAUGGGUCCCAUCAUAGCACAUGAGGAUCACCCAUGUGGGUAGAGAAGGACGGUUUGCCG | 221 nM | 59.5 nM |  | 
AAGAAGUGAGGAUAUCGAAGACAGACGAAAAGUCUGUCAAACGAGAAGGCACAUGAGGAUCACCCAUGUAAGAA | 25.9 nM | 35.2 nM |  | 
UUGGACCUAGGAUAUACAUGAGGAUCACCCAUGUUGGCGCACGCCCACCUGGGCCCGAGUAGAAGGAGGAAUGU | 18.9 nM | 20.3 nM |  | 
AUACUCAUGUAAGGAUAUGCAGCCGUUUCGGCUGCAGAAGGUACUAUAAUACAUGAGGAUCACCCAUGUCUCUCGCCUUGCGAG |  |  | 710 nM | 89.7 nM
GCUAAGAGUGUGAGGAUAUGCUGGUCCUUGGAUCAGCAGAAGGCACAUGAGGAUCACCCAUGUGAAAACUUAGC | 23.3 nM | 89.6 nM |  | 
CACUGCAAUGUAGGAUAUCGACUGGAAUACAGUCGAGAAGGACAUGAGGAUCACCCAUGUAAUCCUAAUAAUAAAUAAGCAGUG | 12.4 nM | 18.4 nM |  | 
CGCUACAGCCAGAAGGACAUGAGGAUCACCCAUGUAGGAUAUGGGAGACACAGUCCCGUGUAGAGAAACUACGCUACUGUAGCG |  |  | 679 nM | 464 nM
CAGUACUGAGGAUAUACAUGAGGAUCACCCAUGUGCCUUAGCUAGGAUACUAGCAUUAGUAGAAGGCAGUACUG | 14.1 nM | 158 nM |  | 
UUGGACUUCGUAGGAUAUGUAGGAUAUUCCUACAUGAGGAUCACCCAUGUUGACAUGGAAGAAGGACAGAAGGACGAUGUCCAU |  |  | 257 nM | 4.12 nM
UUAUUAUAUGUAGGAUAUGCAUAUUAUUAUUAUGCAGAAGGACAUGAGGAUCACCCAUGUAUAUUAUUAUUAUAUAUUAUGUAU | 36.3 nM | 61 nM |  | 
AGCUGUGGCAGAGGAUAUACUACUAUAAUCCAUUGCAAAUAGCGAUGGACAUGAGGAUCACCCAUGUAGAAGGCUGUCUCAGCA | 38.9 nM | 153 nM |  | 
AGGUACAUGAGGAUCACCCAUGUAAGAGACCUCAUGCGAUGUAGAAGGAUAAUCCGAGAAGAGGUAUAGGAUAUACAUGAGAAA | 177 nM | 149 nM |  | 
AAAAGACAUGAGGAUCACCCAUGUUAGGAUAUCGUGCAGAAAAAAAAAAAAAACUGCACGAGAAGGAACAAGGA | 73.5 nM | 88.5 nM |  | 

Reference: the EternaBench riboswitch data
